Measurements as given in article PMC7557949 (ACS Omega, 2020).
In brackets after ≈: the same amount, converted by molar mass.

Experiments:
[1] = tested on: herpes simplex virus type 1 (HSV-1); test: Plaque assay, antiviral activity against HSV-1; format: cell-based; conditions: Human alphaherpesvirus 1, Vero
[2] = tested on: C. albicans (ATCC:10231); test: Agar well diffusion, inhibition zone; format: cell-based, Candida albicans; conditions: 15 mg/mL, 100 μL per well; mm ± SD
Outline: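 Fungal plates were poured and agar dried 15 min. 6 mm wells were cut with a sterile borer and filled with 100 μL test compound solution at 15 mg/mL. Inhibition zone diameter (mm) was read after 48 h incubation. Triplicate, reported as mm ± SD.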

[3] = tested on: P. aeruginosa (ATCC:27853); test: Agar well diffusion, inhibition zone; format: cell-based, Pseudomonas aeruginosa; conditions: 15 mg/mL, 100 μL per well; mm ± SD
Outline: (§1)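 Agar well diffusion. Saline inoculum adjusted to McFarland 0.5 ([…]), i.e. OD 0.13 at 625 nm, and swabbed over dried agar. After 15 min drying, 6 mm wells received 100 μL of test compound at 15 mg/mL. Plates incubated at 37 °C; bacterial zones read in mm after 24 h incubation […]. Triplicate, reported as mm ± SD. Gentamicin and ampicillin served as reference drugs.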

[4] = Cytotoxicity test on BGM cell line; format: cell-based; conditions: African green monkey, uninfected BGM cells
Outline: (§2)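 Test compound was dissolved at 50 mg/mL in DMSO and decontaminated with 100× antimycotic–antibiotic mix. Cells were seeded at 2 × 10^5 cells/mL and grown 24 h at 37 °C, 5% CO2, to monolayers. Bi-fold dilutions in DMEM were applied for 72 h. Read by daily microscopy for morphology and by trypan blue (0.4%) viable counts. CC50 taken as the concentration giving 50% of untreated-cell OD492.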

[5] = Cytotoxicity test on FRHK-4 cell line; format: cell-based; conditions: rhesus monkey, uninfected FRHK-4 cells
Outline: as §2

[6] = tested on: S. aureus (ATCC:6538); test: Agar well diffusion, inhibition zone; format: cell-based, Staphylococcus aureus; conditions: for zone of inhibition at 15000 µg/mL: Staphylococcus aureus, 24 h, read-out: diameter of the IZ, S. aureus (ATCC:6538)
Outline: as §1

[7] = tested on: E. coli (ATCC:3008); test: Agar well diffusion, inhibition zone; format: cell-based, Escherichia coli; conditions: 15 mg/mL, 100 μL per well; mm ± SD
Outline: as §1

[8] = tested on: hepatitis A virus HM 175 (HAV HM 175); test: Plaque assay, antiviral activity against HAV HM 175; format: cell-based
Outline: (§3)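 Plaque reduction. Nontoxic dilutions of test compound were mixed 1:1 with virus at 1 × 105, 1 × 106 or 1 × 107, for 0.5 h at 37 °C. 10-fold dilutions went onto BGM (CBV4), FRHK4 (HAV HM 175) or Hep-2 (adenovirus 7), with 1 h adsorption at 37 °C. Overlay was 2× DMEM plus 1% agarose. Cells were formalin-fixed and crystal violet-stained, and plaques counted. Triplicate. IC50 is the half-maximal plaque-reduction concentration.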

[9] = tested on: K. pneumonia (ATCC:4415); test: Agar well diffusion, inhibition zone; format: cell-based, Klebsiella pneumonia; conditions: 15 mg/mL, 100 μL per well; mm ± SD
Outline: as §1

[10] = biological target: Hsp90α (Homo sapiens, UniProt P07900); test: Hsp90α; format: biochemical; conditions: for inhibition at 0.1 µg/mL: read-out: percentage inhibition of Hsp90α at 0.1 (μg/mL); for inhibition at 1 µg/mL: read-out: percentage inhibition of Hsp90α at 1 (μg/mL); for inhibition at 10 µg/mL: read-out: percentage inhibition of Hsp90α at 10 (μg/mL); for inhibition at 100 µg/mL: read-out: percentage inhibition of Hsp90α at 100 (μg/mL)
Outline: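 AlphaScreen kit assay for Hsp90α C-terminal binding to PPID. Hsp90α was diluted to 1.5 ng/μL in assay buffer and premixed with test compound. The reaction was started with PPID diluted to 10 ng/μL and run 30 min at room temperature. Glutathione acceptor beads were added for 30 min, then streptavidin donor beads for 1 h, and Alpha counts read. Triplicate; percent inhibition calculated against control.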

[11] = tested on: S. mutans (ATCC:25175); test: Agar well diffusion, inhibition zone; format: cell-based; conditions: for zone of inhibition at 15000 µg/mL: Streptococcus mutans, 24 h, read-out: diameter of the IZ, S. mutans (ATCC:25175)
Outline: as §1

[12] = tested on: ED-43/SG-Feo (VYG) replicon of hepatitis C virus genotype 4a (HCVcc); test: Antiviral bioassay against ED-43/SG-Feo; format: cell-based; conditions: nontoxic dose of compound; average of three independent measurements
Outline: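 Huh 7.5 cells carrying the ED-43/SG-Feo (VYG) HCV genotype 4a subgenomic replicon were treated with the nontoxic dose of test compound. Replicon RNA copies were quantified by TaqMan qRT-PCR, and the result was expressed as percent reduction.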

[13] = tested on: adenovirus type 7 (HAdV7); test: Plaque assay, antiviral activity against adenovirus type 7; format: cell-based; conditions: nontoxic dose of compound; average of three independent measurements
Outline: as §3

[14] = Cytotoxicity test on Vero cell line; format: cell-based; conditions: African green monkey, uninfected Vero cells
Outline: as §2

[15] = tested on: K. pneumonia (ATCC:4415); test: MIC, twofold serial dilution in agar; format: cell-based; conditions: Klebsiella pneumoniae, read-out: MIC, K. pneumonia (ATCC:4415)
[16] = tested on: P. aeruginosa (ATCC:27853); test: MIC, twofold serial dilution in agar; format: cell-based; conditions: Pseudomonas aeruginosa, read-out: MIC, P. aeruginosa (ATCC:27853)
[17] = tested on: E. coli (ATCC:3008); test: MIC, twofold serial dilution in agar; format: cell-based; conditions: Escherichia coli, read-out: MIC, E. coli (ATCC:3008)
[18] = tested on: S. mutans (ATCC:25175); test: MIC, twofold serial dilution in agar; format: cell-based; conditions: Streptococcus mutans, read-out: MIC, S. mutans (ATCC:25175)
[19] = biological target: T1, dihydrofolate reductase (DHFR) (Homo sapiens, UniProt P00374); test: DHFR inhibitor screening assay; format: biochemical; conditions: for IC50: IC50 on the DHFR, average of three measurements; for inhibition at 0.01 µg/mL: read-out: percent inhibition of DHFR at 0.01 (μg/mL); for inhibition at 0.1 µg/mL: read-out: percent inhibition of DHFR at 0.1 (μg/mL); for inhibition at 1 µg/mL: read-out: percent inhibition of DHFR at 1 (μg/mL); for inhibition at 10 µg/mL: read-out: percent inhibition of DHFR at 10 (μg/mL)
T1 sequence (P00374 1-187): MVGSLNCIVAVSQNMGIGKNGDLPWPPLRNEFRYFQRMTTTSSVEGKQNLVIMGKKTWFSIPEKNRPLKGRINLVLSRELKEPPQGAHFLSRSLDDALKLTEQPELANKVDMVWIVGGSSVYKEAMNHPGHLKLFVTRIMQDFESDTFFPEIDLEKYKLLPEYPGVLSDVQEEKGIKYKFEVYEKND

[20] = tested on: S. aureus (ATCC:6538); test: MIC, twofold serial dilution in agar; format: cell-based; conditions: Staphylococcus aureus, read-out: MIC, S. aureus (ATCC:6538)
[21] = tested on: C. albicans (ATCC:10231); test: MIC, twofold serial dilution in agar; format: cell-based, Candida albicans
Outline: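 Test compound and reference drugs (ampicillin, gentamicin, nystatin) were made as 1000 μg/mL DMSO stocks, then diluted twofold to 500, 250, 125, 62.5 and 31.25 μg/mL. Dilutions were mixed into sterile nutrient agar, and a defined microbial inoculum was applied to the agar surface. Plates incubated at 37 °C in a humid chamber.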

[22] = 15 mg/mL, 100 μL per well, mm ± SD

Sequence of Hsp90α (P07900 535-732 limits assumed): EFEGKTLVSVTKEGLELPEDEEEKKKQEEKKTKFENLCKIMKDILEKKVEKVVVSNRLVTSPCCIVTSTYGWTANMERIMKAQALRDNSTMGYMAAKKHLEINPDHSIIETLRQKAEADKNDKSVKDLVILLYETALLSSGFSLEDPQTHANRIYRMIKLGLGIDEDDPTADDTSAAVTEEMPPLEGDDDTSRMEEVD

MIC [15]	MIC [16]	MIC [17]	Compound	IC50 [1]	diameter of the IZ, C. albicans (ATCC:10231) [2]	diameter of the IZ, P. aeruginosa (ATCC:27853) [3]	CC50 at 72 h [4]	diameter of the IZ, E. coli (ATCC:3008) [7]	inhibition at 0.1 µg/mL [10]	inhibition at 1 µg/mL [10]	inhibition at 10 µg/mL [10]	inhibition at 100 µg/mL [10]	mean % of reduction, HCVcc genotype 4 [12]	mean % of reduction, adenovirus type 7 [13]	CC50 at 72 h [14]	zone of inhibition at 15000 µg/mL [6]	IC50 [19]	inhibition at 0.01 µg/mL [19]	inhibition at 0.1 µg/mL [19]	inhibition at 1 µg/mL [19]	other results
			CCOC(=O)c1cc(C#N)c(=O)n(NS(=O)(=O)c2ccccc2)c1N [15c, Ethyl 2-Amino-5-cyano-6-oxo-1-(phenylsulfonamido)-1,6-dihydropyridine-3-carboxylate]	90 mg/L (≈ 248 µM)	no activity	no activity	260 mg/L (≈ 718 µM)	no activity	8.42%	26.1%	48.7%	72.7%	20.0 ± 0.15%	36.7 ± 0.30%	250 mg/L (≈ 690 µM)						CC50 at 72 h [5]: 260 mg/L (≈ 718 µM); diameter of the IZ, S. aureus (ATCC:6538) [6, 22]: no activity; IC50 ([8]; Hepatovirus A, FRhK-4): 88 mg/L (≈ 243 µM); diameter of the IZ, K. pneumonia (ATCC:4415) [9]: no activity; diameter of the IZ, S. mutans (ATCC:25175) [11, 22]: no activity
62.5 mg/L (≈ 131 µM)	125 mg/L (≈ 262 µM)	31.2 mg/L (≈ 65.4 µM)	CNC(C)C1CCC(N)C(OC2C(N)CC(N)C(OC3OCC(C)(O)C(NC)C3O)C2O)O1 (stereo not shown) [gentamicin]			35.0 ± 0.1 mm		25.0 ± 0.1 mm													
250 mg/L (≈ 999 µM)	250 mg/L (≈ 999 µM)	250 mg/L (≈ 999 µM)	Nc1ccc(S(=O)(=O)Nc2ncccn2)cc1 [sulfadiazine, reference compound]		no activity	24.0 ± 1.4 mm		19.8 ± 0.4 mm								31.3 ± 2.1 mm	0.803 µM	28.7%	46.8%	60.2%	MIC [18]: 125 mg/L (≈ 499 µM); inhibition at 10 µg/mL [19]: 76.7%; zone of inhibition at 15000 µg/mL [11]: 16.3 ± 1.1 mm; MIC [20]: 500 mg/L (≈ 2000 µM)
			C[C@@H]1[C@H](O)[C@@H](C)/C=C/C=C/CC/C=C/C=C/C=C/C=C/C(O[C@H]2O[C@H](C)[C@@H](O)[C@H](N)[C@@H]2O)CC2O[C@](O)(CC(O)C(O)CCC(O)CC(O)CC(O)CC(=O)O[C@H]1C)CC(O)C2C(=O)O (stereo partly shown) [nystatin, reference compound]		28.0 ± 0.2 mm																MIC, C. albicans (ATCC:10231) [21]: 31.25 mg/L (≈ 33.7 µM)

Compound	MIC [15]	MIC [16]	MIC [17]	IC50 [1]	diameter of the IZ, C. albicans (ATCC:10231) [2]	diameter of the IZ, P. aeruginosa (ATCC:27853) [3]	CC50 at 72 h [4]	diameter of the IZ, E. coli (ATCC:3008) [7]	inhibition at 0.1 µg/mL [10]	inhibition at 1 µg/mL [10]	inhibition at 10 µg/mL [10]	inhibition at 100 µg/mL [10]	mean % of reduction, HCVcc genotype 4 [12]	mean % of reduction, adenovirus type 7 [13]	CC50 at 72 h [14]	zone of inhibition at 15000 µg/mL [6]	IC50 [19]	inhibition at 0.01 µg/mL [19]	inhibition at 0.1 µg/mL [19]	inhibition at 1 µg/mL [19]	other results
CCOC(=O)c1cc(C#N)c(=O)n(NS(=O)(=O)c2ccc(C)cc2)c1N [15d, Ethyl 2-Amino-5-cyano-1-(4-methylphenylsulfonamido)-6-oxo-1,6-dihydropyridine-3-carboxylate]			1000 mg/L (≈ 2660 µM)	90 mg/L (≈ 239 µM)			240 mg/L (≈ 638 µM)	19.6 ± 1.5 mm	10.5%	25.9%	57.4%	89.9%	20.0 ± 0.20%	30.0 ± 0.10%	220 mg/L (≈ 584 µM)	11.3 ± 1.1 mm	12.4 µM	11.1%	20.7%	39.9%	inhibition at 10 µg/mL [19]: 56.1%; mean % of reduction, HAV HM 175 ([8]; nontoxic dose of compound, average of three independent measurements): 36.7 ± 0.25%; zone of inhibition at 15000 µg/mL [11]: 9 ± 1 mm
